Measured values: ChEMBL document CHEMBL4368898, “Tridecaptin-inspired antimicrobial peptides with activity against multidrug-resistant Gram-negative bacteria” (Medchemcomm, 2019)
Values after ≈ are worked out from the molar mass of the structure shown. Where a SMILES comes first, the peptide text is derived from it. [ ]: non-standard residue; d: D form. The star is where a group is joined. d(aIle) = CC[C@H](C)[C@@H](N)C(=O)O; dOrn = NCCC[C@@H](N)C(=O)O; dDab = NCC[C@@H](N)C(=O)O; Octanoyl = CCCCCCCC(=O)*; Orn = NCCC[C@H](N)C(=O)O; Dab = NCC[C@H](N)C(=O)O

Columns and labels:
Format in all cases: functional
Enterobacter cloacae = assay: Antimicrobial activity against carbapenemase-producing Enterobacter cloacae […] assessed as inhibition of bacterial growth incubated for 18 hrs by CLSI based serial broth dilution method
Method in brief: (§1)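 MIC by microbroth dilution, run in duplicate, reported in μg mL−1 to three significant figures. The Gram-negative panel includes environmental isolates from sewage-contaminated water in Lebanon and clinical isolates from patients. Strains are classed by carbapenemase production.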

Klebsiella pneumoniae [1] = assay: Antimicrobial activity against carbapenemase-producing Klebsiella pneumoniae IMP 485 assessed as inhibition of bacterial growth incubated for 18 hrs by CLSI based serial broth dilution method; settings: IMP 485, 18 h; method in brief: as §1
Klebsiella pneumoniae [2] = assay: Antimicrobial activity against carbapenemase-producing Klebsiella pneumoniae IMP 177 assessed as inhibition of bacterial growth incubated for 18 hrs by CLSI based serial broth dilution method; settings: IMP 177, 18 h; method in brief: as §1
Klebsiella pneumoniae [3] = assay: Antimicrobial activity against carbapenemase-producing Klebsiella pneumoniae IMP 204 assessed as inhibition of bacterial growth incubated for 18 hrs by CLSI based serial broth dilution method; settings: IMP 204, 18 h; method in brief: as §1
Acinetobacter baumannii [4] = assay: Antimicrobial activity against carbapenemase-non-producing Acinetobacter baumannii assessed as inhibition of bacterial growth incubated for 18 hrs by CLSI based serial broth dilution method; method in brief: as §1
Klebsiella pneumoniae [5] = assay: Antimicrobial activity against carbapenemase-producing Klebsiella pneumoniae IMP 216 assessed as inhibition of bacterial growth incubated for 18 hrs by CLSI based serial broth dilution method; settings: IMP 216, 18 h; method in brief: as §1
Klebsiella pneumoniae [6] = assay: Antimicrobial activity against carbapenemase-producing Klebsiella pneumoniae IMP 170 assessed as inhibition of bacterial growth incubated for 18 hrs by CLSI based serial broth dilution method; settings: IMP 170, 18 h; method in brief: as §1
Klebsiella pneumoniae [7] = assay: Antimicrobial activity against carbapenemase-non-producing Klebsiella pneumoniae assessed as inhibition of bacterial growth incubated for 18 hrs by CLSI based serial broth dilution method; method in brief: as §1
Acinetobacter baumannii [8] = assay: Antimicrobial activity against carbapenemase-producing Acinetobacter baumannii ACM 29 assessed as inhibition of bacterial growth incubated for 18 hrs by CLSI based serial broth dilution method; settings: ACM 29, 18 h; method in brief: as §1
Pseudomonas oleovorans = assay: Antimicrobial activity against carbapenemase-non-producing Pseudomonas pseudoalcaligenes assessed as inhibition of bacterial growth incubated for 18 hrs by CLSI based serial broth dilution method; settings: Ectopseudomonas oleovorans; method in brief: as §1
Acinetobacter baumannii [9] = assay: Antimicrobial activity against carbapenemase-producing Acinetobacter baumannii ACM 11 assessed as inhibition of bacterial growth incubated for 18 hrs by CLSI based serial broth dilution method; settings: ACM 11, 18 h; method in brief: as §1

Row | MIC (Enterobacter cloacae) [µg/mL] | MIC (Klebsiella pneumoniae [1]) [µg/mL] | MIC (Klebsiella pneumoniae [2]) [µg/mL] | MIC (Klebsiella pneumoniae [3]) [µg/mL] | MIC (Acinetobacter baumannii [4]) [µg/mL] | MIC (Klebsiella pneumoniae [5]) [µg/mL] | MIC (Klebsiella pneumoniae [6]) [µg/mL] | MIC (Klebsiella pneumoniae [7]) [µg/mL] | MIC (Acinetobacter baumannii [8]) [µg/mL] | MIC (Pseudomonas oleovorans) [µg/mL] | MIC (Acinetobacter baumannii [9]) [µg/mL] | Structure (SMILES)
1 | 25 (≈ 15.6 µM) | 25 (≈ 15.6 µM) | 25 (≈ 15.6 µM) | 50 (≈ 31.2 µM) | 6.25 (≈ 3.89 µM) | 25 (≈ 15.6 µM) | 50 (≈ 31.2 µM) | 50 (≈ 31.2 µM) | 25 (≈ 15.6 µM) | 100 (≈ 62.3 µM) | 25 (≈ 15.6 µM) | CCCCCCCC(=O)N[C@@H](C(=O)N[C@H](CCCCN)C(=O)NCC(=O)N[C@H](CO)C(=O)N[C@H](Cc1c[nH]c2ccccc12)C(=O)N[C@@H](CO)C(=O)N[C@@H](CCCCN)C(=O)N[C@H](CCCCN)C(=O)N[C@@H](Cc1ccccc1)C(=O)N[C@@H](CCC(=O)O)C(=O)N[C@H](C(=O)N[C@@H](C(=O)N[C@@H](C)C(=O)O)[C@@H](C)CC)C(C)C)C(C)C (HELM PEPTIDE1{[CCCCCCCC(=O)[*:2]].[dV].[dK].G.[dS].[dW].S.K.[dK].F.E.V.[CC[C@H](C)[C@@H](N[*:1])C(=O)[*:2]].A}$$$$V2.0)
2 | > 100 | > 100 | > 100 | > 100 | > 100 | > 100 | > 100 | > 100 | > 100 | > 100 | > 100 | CCCCCCCC(=O)N[C@@H](C(=O)N[C@H](CCCCN)C(=O)NCC(=O)N[C@H](CO)C(=O)N[C@H](Cc1c[nH]c2ccccc12)C(=O)N[C@@H](CO)C(=O)N[C@@H](CCCCN)C(=O)N[C@H](CCCCN)C(=O)N[C@@H](Cc1ccccc1)C(=O)N[C@@H](CCC(=O)O)C(=O)N[C@H](C(=O)N[C@@H](C(=O)N[C@@H](C)C(=O)O)C(C)C)C(C)C)C(C)C (HELM PEPTIDE1{[CCCCCCCC(=O)[*:2]].[dV].[dK].G.[dS].[dW].S.K.[dK].F.E.V.[dV].A}$$$$V2.0)
3 | 12.5 (≈ 8.07 µM) | 12.5 (≈ 8.07 µM) | 12.5 (≈ 8.07 µM) | 12.5 (≈ 8.07 µM) | 25 (≈ 16.1 µM) | 12.5 (≈ 8.07 µM) | 25 (≈ 16.1 µM) | 50 (≈ 32.3 µM) | 50 (≈ 32.3 µM) | 6.25 (≈ 4.04 µM) | 25 (≈ 16.1 µM) | CCCCCCCC(=O)N[C@@H](C(=O)N[C@H](CCCN)C(=O)NCC(=O)N[C@H](CO)C(=O)N[C@H](Cc1c[nH]c2ccccc12)C(=O)N[C@@H](CO)C(=O)N[C@@H](CCCN)C(=O)N[C@H](CCCN)C(=O)N[C@@H](Cc1ccccc1)C(=O)N[C@@H](CCC(=O)O)C(=O)N[C@H](C(=O)N[C@@H](C(=O)N[C@@H](C)C(=O)O)C(C)C)C(C)C)C(C)C (Octanoyl-[dV][dOrn]G[dS][dW]S[Orn][dOrn]FEV[dV]A-OH)

More lines, now with the values behind:

Row | Structure (SMILES) | MIC (Enterobacter cloacae) [µg/mL] | MIC (Klebsiella pneumoniae [1]) [µg/mL] | MIC (Klebsiella pneumoniae [2]) [µg/mL] | MIC (Klebsiella pneumoniae [3]) [µg/mL] | MIC (Acinetobacter baumannii [4]) [µg/mL] | MIC (Klebsiella pneumoniae [5]) [µg/mL] | MIC (Klebsiella pneumoniae [6]) [µg/mL] | MIC (Klebsiella pneumoniae [7]) [µg/mL] | MIC (Acinetobacter baumannii [8]) [µg/mL] | MIC (Pseudomonas oleovorans) [µg/mL] | MIC (Acinetobacter baumannii [9]) [µg/mL]
4 | CCCCCCCC(=O)N[C@@H](C(=O)N[C@H](CCN)C(=O)NCC(=O)N[C@H](CO)C(=O)N[C@H](Cc1c[nH]c2ccccc12)C(=O)N[C@@H](CO)C(=O)N[C@@H](CCN)C(=O)N[C@H](CCN)C(=O)N[C@@H](Cc1ccccc1)C(=O)N[C@@H](CCC(=O)O)C(=O)N[C@H](C(=O)N[C@@H](C(=O)N[C@@H](C)C(=O)O)[C@@H](C)CC)C(C)C)C(C)C | 3.13 (≈ 2.06 µM) | 6.25 (≈ 4.11 µM) | 6.25 (≈ 4.11 µM) | 12.5 (≈ 8.22 µM) | 12.5 (≈ 8.22 µM) | 6.25 (≈ 4.11 µM) | 6.25 (≈ 4.11 µM) | 6.25 (≈ 4.11 µM) | 25 (≈ 16.4 µM) | 50 (≈ 32.9 µM) | 25 (≈ 16.4 µM)
5 | CCCCCCCC(=O)N[C@@H](C(=O)N[C@H](CCN)C(=O)NCC(=O)N[C@H](CO)C(=O)N[C@H](Cc1c[nH]c2ccccc12)C(=O)N[C@@H](CO)C(=O)N[C@@H](CCN)C(=O)N[C@H](CCN)C(=O)N[C@@H](Cc1ccccc1)C(=O)N[C@@H](CCC(=O)O)C(=O)N[C@H](C(=O)N[C@@H](C(=O)N[C@@H](C)C(=O)O)C(C)C)C(C)C)C(C)C (Octanoyl-[dV][dDab]G[dS][dW]S[Dab][dDab]FEV[dV]A-OH) | 6.25 (≈ 4.15 µM) | 12.5 (≈ 8.3 µM) | 25 (≈ 16.6 µM) | 12.5 (≈ 8.3 µM) | 25 (≈ 16.6 µM) | 12.5 (≈ 8.3 µM) | 12.5 (≈ 8.3 µM) | 12.5 (≈ 8.3 µM) | 50 (≈ 33.2 µM) | 50 (≈ 33.2 µM) | 100 (≈ 66.4 µM)
6 | CCCCCCCC(=O)N[C@@H](C(=O)N[C@H](CCCCN)C(=O)NCC(=O)N[C@H](CO)C(=O)N[C@H](Cc1c[nH]c2ccccc12)C(=O)N[C@@H](CO)C(=O)N[C@@H](CCCCN)C(=O)N[C@H](CCN)C(=O)N[C@@H](Cc1ccccc1)C(=O)N[C@@H](CCC(=O)O)C(=O)N[C@H](C(=O)N[C@@H](C(=O)N[C@@H](C)C(=O)O)[C@@H](C)CC)C(C)C)C(C)C (Octanoyl-[dV][dK]G[dS][dW]SK[dDab]FEV[d(aIle)]A-OH) | 25 (≈ 15.9 µM) | 25 (≈ 15.9 µM) | 25 (≈ 15.9 µM) | 25 (≈ 15.9 µM) | 50 (≈ 31.7 µM) | 25 (≈ 15.9 µM) | 25 (≈ 15.9 µM) | 50 (≈ 31.7 µM) | 50 (≈ 31.7 µM) | 25 (≈ 15.9 µM) | 25 (≈ 15.9 µM)
7 | CCCCCCCC(=O)N[C@@H](C(=O)N[C@H](CCCN)C(=O)NCC(=O)N[C@H](CO)C(=O)N[C@H](Cc1c[nH]c2ccccc12)C(=O)N[C@@H](CO)C(=O)N[C@@H](CCCN)C(=O)N[C@H](CCN)C(=O)N[C@@H](Cc1ccccc1)C(=O)N[C@@H](CCC(=O)O)C(=O)N[C@H](C(=O)N[C@@H](C(=O)N[C@@H](C)C(=O)O)[C@@H](C)CC)C(C)C)C(C)C (Octanoyl-[dV][dOrn]G[dS][dW]S[Orn][dDab]FEV[d(aIle)]A-OH) | 25 (≈ 16.1 µM) | 25 (≈ 16.1 µM) | 25 (≈ 16.1 µM) | 25 (≈ 16.1 µM) | 100 (≈ 64.6 µM) | 25 (≈ 16.1 µM) | 25 (≈ 16.1 µM) | 100 (≈ 64.6 µM) | 50 (≈ 32.3 µM) | 12.5 (≈ 8.07 µM) | 50 (≈ 32.3 µM)
8 | CCCCCCCC(=O)N[C@@H](C(=O)N[C@H](CCCN)C(=O)NCC(=O)N[C@H](CO)C(=O)N[C@H](Cc1c[nH]c2ccccc12)C(=O)N[C@@H](CO)C(=O)N[C@@H](CCCN)C(=O)N[C@H](CCCN)C(=O)N[C@@H](Cc1ccccc1)C(=O)N[C@@H](CCC(=O)O)C(=O)N[C@H](C(=O)N[C@@H](C(=O)N[C@@H](C)C(=O)O)[C@@H](C)CC)C(C)C)C(C)C (Octanoyl-[dV][dOrn]G[dS][dW]S[Orn][dOrn]FEV[d(aIle)]A-OH) | 6.25 (≈ 4 µM) | 25 (≈ 16 µM) | 25 (≈ 16 µM) | 25 (≈ 16 µM) | 12.5 (≈ 8 µM) | 6.25 (≈ 4 µM) | 25 (≈ 16 µM) | 12.5 (≈ 8 µM) | 50 (≈ 32 µM) | 50 (≈ 32 µM) | 50 (≈ 32 µM)
